Results collected from several papers.
Protocols differ between the studies behind these lines.
OPRK1: Kappa-type opioid receptor (OPRK1, Homo sapiens, UniProt P41145)
CNR1: Cannabinoid receptor 1 (CNR1, Homo sapiens, UniProt P21554)
PFF0160c: Dihydroorotate dehydrogenase (quinone), mitochondrial (PFF0160c, Plasmodium falciparum, UniProt Q08210)

| SMILES | target | assay | conditions | measurement | value |
| --- | --- | --- | --- | --- | --- |
| Brc1ccc2c(c1)C(c1ccccn1)=NCc1c(-c3cnco3)ncn1-2 | OPRK1 | ligand displacement, radioligand |  | Ki | 2100 nM |
| CCCCCn1c(O)c(N=NC(=O)c2ccccc2)c2ccccc21 | CNR1 | β-arrestin recruitment, agonist |  | EC50 | 780 nM |
| Cn1nc2c(=O)n(C3CC3)cnc2c1[C@](O)(c1cnc(C(F)(F)F)c(Cl)c1)C1CC1 | PFF0160c | enzyme activity, inhibitor |  | IC50 | 20 nM |
| O=C(N[C@H]1CC[C@@]2(O)[C@H]3Cc4ccc(O)c5c4[C@@]2(CCN3CC2CC2)[C@H]1O5)c1ccc(F)s1 | OPRK1 | ligand displacement, radioligand | cell membranes | Ki | 2.2 nM |
| COC(=O)[C@@H](NC(=O)c1nn(Cc2ccc(F)cc2)c2ccccc12)C(C)C | CNR1 | G protein activation, agonist |  | EC50 | ~4 nM |
| NS(=O)(=O)c1ccc(C(=O)N[C@H]2CC[C@@]3(O)[C@H]4Cc5ccc(O)c6c5[C@@]3(CCN4CC3CC3)[C@H]2O6)s1 | OPRK1 | ligand displacement, radioligand | cell membranes | Ki | 3.93 nM |
| Cn1nc2c(=O)n(C3CC3)cc(C3CC3)c2c1Cc1ccc(C(F)(F)F)nc1 | PFF0160c | enzyme activity, inhibitor |  | IC50 | 39.8 nM |
| COc1ccc(C(=O)N[C@H]2CC[C@@]3(O)[C@H]4Cc5ccc(O)c6c5[C@@]3(CCN4CC3CC3)[C@H]2O6)s1 | OPRK1 | ligand displacement, radioligand | cell membranes | Ki | 1.69 nM |
| CCCCCc1cc(O)c2c(c1)OC(C)(CCC=C(C)C)C=C2 (stereo not drawn) | CNR1 | ligand displacement, radioligand |  | Ki | 6760 nM |
| CC(=O)Nc1ccc(C(=O)N[C@H]2CC[C@@]3(O)[C@H]4Cc5ccc(O)c6c5[C@@]3(CCN4CC3CC3)[C@H]2O6)s1 | OPRK1 | ligand displacement, radioligand | cell membranes | Ki | 4.96 nM |
| CCn1ccc2c(Cc3ccc(C(F)(F)F)nc3)n(C)nc2c1=O | PFF0160c | enzyme activity, inhibitor |  | IC50 | 1580 nM |
| Cc1ccc(C(=O)N[C@H]2CC[C@@]3(O)[C@H]4Cc5ccc(O)c6c5[C@@]3(CCN4CC3CC3)[C@H]2O6)s1 | OPRK1 | ligand displacement, radioligand | cell membranes | Ki | 1.67 nM |
| CNC(=O)c1ccc(-c2cnn3ccc(C(=O)N(C)c4ccc(Cl)c(C(=O)O)c4)cc23)cc1 | Serine/threonine-protein kinase WNK1 (WNK1, Homo sapiens, UniProt Q9H4A3) | enzyme activity, inhibitor |  | IC50 | > 30000 nM |
| CCn1cc(C2CC2)c2c(Cc3ccc(C(F)(F)F)c(F)c3)n(C)nc2c1=O | PFF0160c | enzyme activity, inhibitor |  | IC50 | 12.6 nM |
| O=C(N=Nc1c(O)n(CCCCCF)c2ccccc12)c1ccccc1 | CNR1 | ligand displacement, radioligand | cell membranes | Ki | 2240 nM |
